In ChEMBL document CHEMBL1138409, “Diaryl substituted pyrazoles as potent CCR2 receptor antagonists” (Bioorg Med Chem Lett, 2007):
Activity calls are given as the source filed them. The calls are words filed in the database; no cut-off is given here.

Key:
[1] = target: T1, C-C chemokine receptor type 2 (Homo sapiens, UniProt P41597); experiment: Displacement of 125I-hMCP1 from CCR2 expressed in human peripheral blood monocytes after 60 mins; type: cell-based
How it was run: (§1)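 Primary human blood monocytes, which express CCR2 endogenously, were incubated with 125I-hMCP-1 (2200 Ci/mmol) and the unlabeled compound. Incubation was 60 min at room temperature in 50 mM Hepes, 5 mM MgCl2 and 1 mM CaCl2, pH 7.4. Bound label was collected by filtration through PEI-presoaked GF/B filters and washed with 25 mM Hepes pH 7.5 containing 500 mM NaCl. Filters were then dried and counted by scintillation. Values are the mean of at least two experiments.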
Target sequence in this assay (P41597 whole entry): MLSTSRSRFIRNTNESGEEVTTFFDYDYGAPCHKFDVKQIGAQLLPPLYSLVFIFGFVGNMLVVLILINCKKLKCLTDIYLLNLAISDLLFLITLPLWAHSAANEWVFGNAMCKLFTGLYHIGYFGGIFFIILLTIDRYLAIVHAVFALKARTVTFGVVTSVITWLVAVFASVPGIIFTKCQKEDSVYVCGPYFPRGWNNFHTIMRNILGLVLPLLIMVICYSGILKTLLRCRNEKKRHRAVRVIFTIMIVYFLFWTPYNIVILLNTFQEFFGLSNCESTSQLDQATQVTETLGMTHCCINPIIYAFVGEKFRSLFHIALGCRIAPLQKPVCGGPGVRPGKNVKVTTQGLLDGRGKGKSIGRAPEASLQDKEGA

[2] = target: T1, C-C chemokine receptor type 2; experiment: Displacement of 125I-hMCP1 from CCR2 expressed in human peripheral blood monocytes less than 10 uM after 60 mins; type: cell-based; how it was run: as §1
Target sequence in this assay (P41597 whole entry): as above

[3] = target: T1, C-C chemokine receptor type 2; experiment: Displacement of 125I-hMCP1 from CCR2 expressed in human peripheral blood monocytes at 10 uM after 60 mins; type: cell-based
Target sequence in this assay (P41597 whole entry, looked up): as the sequence (P41597 whole entry) above

[4] = target: T1, C-C chemokine receptor type 2; experiment: Displacement of 125I-hMCP1 from CCR2 expressed in human peripheral blood monocytes at 1 uM after 60 mins; type: cell-based
Target sequence in this assay (P41597 whole entry, looked up): as the sequence (P41597 whole entry) above

[5] = target: C-C chemokine receptor type 5 (Homo sapiens, UniProt P51681); experiment: Inhibition of CCR5
[6] = target: T1, C-C chemokine receptor type 2; experiment: Antagonist activity against human CCR2 receptor assessed as inhibition of MCP1-induced migration of human peripheral blood monocytes at 300 nM; type: functional; design: scale not given: the % may be the effect or the level left
Target sequence in this assay (P41597 whole entry, looked up): as the sequence (P41597 whole entry) above

[7] = Clearance in Sprague-Dawley rat at 1 mg/kg, iv and 2 mg/kg, po; type: ADME, organism-based; conditions: in vivo
[8] = Volume of distribution in Sprague-Dawley rat; type: ADME, organism-based; conditions: in vivo
[9] = Half life in Sprague-Dawley rat; type: ADME, organism-based; conditions: in vivo
[10] = Oral bioavailability in Sprague-Dawley rat at 2 mg/kg; type: ADME, organism-based; conditions: in vivo

Sequence of C-C chemokine receptor type 5 (P51681 whole entry): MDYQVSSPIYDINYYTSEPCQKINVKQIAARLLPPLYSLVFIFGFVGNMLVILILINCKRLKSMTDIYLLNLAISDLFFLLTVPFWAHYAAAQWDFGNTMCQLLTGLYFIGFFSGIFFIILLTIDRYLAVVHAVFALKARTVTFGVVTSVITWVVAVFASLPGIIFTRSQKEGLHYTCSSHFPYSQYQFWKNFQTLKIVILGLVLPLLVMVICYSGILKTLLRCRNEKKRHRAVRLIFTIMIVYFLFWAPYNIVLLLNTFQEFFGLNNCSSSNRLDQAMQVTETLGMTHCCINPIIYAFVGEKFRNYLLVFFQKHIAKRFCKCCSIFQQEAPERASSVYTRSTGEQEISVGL

| IC50 [1] [nM] | Compound | also measured |
| --- | --- | --- |
| 6470 | CCN(CC)CCCC(C)NC(=O)CCCc1cc(-c2cc(Cl)cc(Cl)c2)nn1-c1cc(C(F)(F)F)cc(C(F)(F)F)c1 (centres undefined) |  |
| 107 | CCC(C)CC(CCCN(CC)CC)NC(=O)CCOc1cc(-c2cc(Cl)cc(Cl)c2)nn1-c1ccc2ccccc2c1 (centres undefined) |  |
| 207 | CCN(CC)CCCC(C)NC(=O)CCCc1cc(-c2cccc(C(F)(F)F)c2)nn1-c1ccc2ccccc2c1 (centres undefined) |  |
| 1800 | CN(C)CCCCNC(=O)CCCc1cc(-c2cc(Cl)cc(Cl)c2)nn1-c1ccc2ccccc2c1 |  |
| 2390 | CCN(CC)CCCC(C)NC(=O)CCCc1cc(-c2cccc(OC)c2)nn1-c1ccc2ccccc2c1 (centres undefined) |  |
| 9 | CCC(CCCN(CC)CC)NC(=O)CCOc1cc(-c2cc(Cl)cc(Cl)c2)nn1-c1ccc2ccccc2c1 (centres undefined) |  |
| 62 | COC(=O)[C@H](CCCNC(=N)N)NC(=O)CCOc1cc(-c2cc(Cl)cc(Cl)c2)nn1-c1ccc2ccccc2c1 |  |
|  | COC(=O)[C@H](CCCNC(=N)N)NC(=O)c1cccc(-c2cc(-c3cc(Cl)cc(Cl)c3)nn2-c2ccc3ccccc3c2)c1 | IC50 [2]: Not Active |
| 1120 | O=C(CCCc1cc(-c2cc(Cl)cc(Cl)c2)nn1-c1ccc2ccccc2c1)NCCCc1ccncc1 |  |
|  | CCN(CC)CCCC(C)NC(=O)CCCc1cc(-c2ccccc2Cl)nn1-c1ccc2ccccc2c1 (centres undefined) | Activity [3]: 69% |
| 7600 | COC(=O)[C@H](CCCNC(=N)N)NC(=O)CCCOc1cc(-c2cc(Cl)cc(Cl)c2)nn1-c1ccc2ccccc2c1 |  |
|  | CCCCC(CCCN(CC)CC)NC(=O)CCOc1cc(-c2cc(Cl)cc(Cl)c2)nn1-c1ccc2ccccc2c1 (centres undefined) | Activity [4]: 52% |
| 4740 | COC(=O)[C@H](CCCN=C(N)N)NC(=O)CCc1cc(-c2cc(Cl)cc(Cl)c2)nn1-c1ccc2ccccc2c1 |  |
| 6 | CCN(CC)CCCC(NC(=O)CCOc1cc(-c2cc(Cl)cc(Cl)c2)nn1-c1ccc2ccccc2c1)C(C)C (centres undefined) | IC50 [5]: 1610 nM |
| 634 | CCN(CC)CCCC(C)NC(=O)CCCc1cc(-c2cc(C(F)(F)F)cc(C(F)(F)F)c2)nn1-c1ccc2ccccc2c1 (centres undefined) |  |
| 522 | CCN(CC)CCCC(C)NC(=O)CCCc1cc(-c2cccc(F)c2)nn1-c1ccc2ccccc2c1 (centres undefined) |  |

| IC50 [1] [nM] | Compound | also measured |
| --- | --- | --- |
| 442 | CCN(CC)CCCC(C)NC(=O)CCCc1cc(-c2ccc(Cl)cc2)nn1-c1ccc2ccccc2c1 (centres undefined) | Activity [6]: inactive |
| 9330 | O=C(CCCc1cc(-c2cc(Cl)cc(Cl)c2)nn1-c1ccc2ccccc2c1)NCCCc1ccc2c(n1)NCCC2 |  |
| 1230 | CCN(CC)CCCCNC(=O)CCCc1cc(-c2cc(Cl)cc(Cl)c2)nn1-c1ccc2ccccc2c1 |  |
|  | COC(=O)[C@H](CCCNC(=N)N)NC(=O)CC(=O)Nc1cc(-c2cc(Cl)cc(Cl)c2)nn1-c1ccc2ccccc2c1 | IC50 [2]: Not Active |
| 30 | CCN(CC)CCCC(C)NC(=O)CCNc1cc(-c2cc(Cl)cc(Cl)c2)nn1-c1ccc2ccccc2c1 (centres undefined) |  |
| 43 | COC(=O)[C@H](CCCNC(=N)N)NC(=O)CCNc1cc(-c2cc(Cl)cc(Cl)c2)nn1-c1ccc2ccccc2c1 |  |
|  | COC(=O)[C@H](CCCNC(=N)N)NCCCCc1cc(-c2cc(Cl)cc(Cl)c2)nn1-c1ccc2ccccc2c1 | IC50 [2]: Not Active |
|  | CCN(CC)CCCC(C)NC(=O)CCCc1cc(-c2cc(Cl)cc(Cl)c2)nn1-c1ccccc1 (centres undefined) | Activity [3]: 69% |
| 66 | CCN(CC)CCCC(C)NC(=O)CCOc1cc(-c2cc(Cl)cc(Cl)c2)nn1-c1ccc2ccccc2c1 (centres undefined) |  |
| 168 | CCN(CC)CCCC(C)NC(=O)CCCc1cc(-c2cccc(Cl)c2)nn1-c1ccc2ccccc2c1 (centres undefined) | Activity [6]: 57% |
| 108 | CCN(CC)CCCC(C)NC(=O)CCCc1cc(-c2cc(Cl)cc(Cl)c2)nn1-c1ccc2ccccc2c1 (centres undefined) | clearance [7]: 28.1 mL/min/kg; Vd [8]: 13 L/kg; half-life [9]: 6.52 h; bioavailability [10]: 5%; IC50 [5]: 220 nM |
| 74 | CCN(CC)CCCC(CC(C)C)NC(=O)CCOc1cc(-c2cc(Cl)cc(Cl)c2)nn1-c1ccc2ccccc2c1 (centres undefined) |  |
| 2840 | COC(=O)[C@H](Cc1c[nH]cn1)NC(=O)CCCc1cc(-c2cc(Cl)cc(Cl)c2)nn1-c1ccc2ccccc2c1 |  |
| 221 | COC(=O)[C@H](CCCNC(=N)N)NC(=O)CCCc1cc(-c2cc(Cl)cc(Cl)c2)nn1-c1ccc2ccccc2c1 | clearance [7]: 8.3 mL/min/kg; Vd [8]: 0.98 L/kg; half-life [9]: 2.49 h; bioavailability [10]: 0%; IC50 [5]: 63 nM |
| 44 | CCCC(CCCN(CC)CC)NC(=O)CCOc1cc(-c2cc(Cl)cc(Cl)c2)nn1-c1ccc2ccccc2c1 (centres undefined) |  |
